Experimental data as given in ChEMBL document CHEMBL5331128, “Alicyclic Ring Size Variation of 4-Phenyl-2-naphthoic Acid Derivatives as P2Y14 Receptor Antagonists” (J Med Chem, 2023).
Active and inactive are the calls of the source.

How the values were obtained:
[1] = Lipophilicity, log D of compound at pH 7.4 incubated for 20 hrs by HPLC analysis; assay type: physicochemical; conditions: buffer
P2Y purinoceptor 14 [2] = target: T1, P2Y purinoceptor 14 (Homo sapiens, UniProt Q15391); assay: (§1) Displacement of fluorescent tracer 4-(4-(1-(4-(1-(6-(3-carboxylato-4-(3-iminio-3H-xanthen-9-yl)benzamido)hexyl)-4,5-dihydro-1H-pyrrol-3-yl)butyl)piperidin-1-ium-4-yl)phenyl)-7-(4-(trifluoromethyl)phenyl)-2-naphthoate from human P2Y14R stably expressed in CHO cells by flow cytometry; assay type: cell-based
T1 sequence (Q15391 whole entry): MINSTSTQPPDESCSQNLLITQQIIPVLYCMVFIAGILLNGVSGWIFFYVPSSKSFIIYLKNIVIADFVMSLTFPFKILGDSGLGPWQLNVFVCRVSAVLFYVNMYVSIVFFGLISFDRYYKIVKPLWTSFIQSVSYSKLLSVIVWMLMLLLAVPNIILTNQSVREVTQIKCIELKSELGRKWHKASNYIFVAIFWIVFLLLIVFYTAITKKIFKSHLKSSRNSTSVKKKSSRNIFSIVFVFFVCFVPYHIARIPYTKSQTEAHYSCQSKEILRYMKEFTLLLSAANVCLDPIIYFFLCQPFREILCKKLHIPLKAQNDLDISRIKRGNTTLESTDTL
In short: (§2)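 Whole-cell competitive binding: CHO cells expressing hP2Y14R (or HEK-293 cells expressing mP2Y14R) incubated with AlexaFluor488-labelled antagonist tracer at 20 nM.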

P2Y purinoceptor 14 [3] = target: T1, P2Y purinoceptor 14; assay: as §1, with “cells assessed as inhibition constant” for “cells”; assay type: cell-based; in short: as §2
[4] = Selectivity ratio, ratio of IC50 for displacement of fluorescent tracer 4-(4-(1-(4-(1-(6-(3-carboxylato-4-(3-iminio-3H-xanthen-9-yl)benzamido)hexyl)-4,5-dihydro-1H-pyrrol-3-yl)butyl)piperidin-1-ium-4-yl)phenyl)-7-(4-(trifluoromethyl)phenyl)-2-naphthoate from mouse P2Y14R stably expressed in human HEK293 cells to IC50 for displacement of fluorescent tracer 4-(4-(1-(4-(1-(6-(3-carboxylato-4-(3-iminio-3H-xanthen-9-yl)benzamido)hexyl)-4,5-dihydro-1H-pyrrol-3-yl)butyl)piperidin-1-ium-4-yl)phenyl)-7-(4-(trifluoromethyl)phenyl)-2-naphthoate from human P2Y14R stably expressed in CHO cells; assay type: cell-based
P2Y purinoceptor 14 [5] = target: T2, P2Y purinoceptor 14 (Mus musculus, UniProt Q9ESG6); assay: Displacement of fluorescent tracer 4-(4-(1-(4-(1-(6-(3-carboxylato-4-(3-iminio-3H-xanthen-9-yl)benzamido)hexyl)-4,5-dihydro-1H-pyrrol-3-yl)butyl)piperidin-1-ium-4-yl)phenyl)-7-(4-(trifluoromethyl)phenyl)-2-naphthoate from mouse P2Y14R stably expressed in human HEK293 cells by flow cytometry; assay type: cell-based
T2 sequence (Q9ESG6 whole entry): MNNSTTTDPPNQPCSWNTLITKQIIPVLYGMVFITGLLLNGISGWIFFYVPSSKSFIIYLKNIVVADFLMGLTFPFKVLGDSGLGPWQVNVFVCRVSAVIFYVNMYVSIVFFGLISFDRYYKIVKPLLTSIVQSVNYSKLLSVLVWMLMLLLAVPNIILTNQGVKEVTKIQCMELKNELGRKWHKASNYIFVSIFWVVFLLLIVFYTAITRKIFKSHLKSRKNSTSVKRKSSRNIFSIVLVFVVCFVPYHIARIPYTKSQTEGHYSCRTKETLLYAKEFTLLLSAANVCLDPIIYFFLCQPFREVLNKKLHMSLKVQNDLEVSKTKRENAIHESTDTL
In short: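 Whole-cell competitive binding: CHO cells expressing hP2Y14R (or HEK-293 cells expressing mP2Y14R) incubated with AlexaFluor488-labelled antagonist tracer at 20 nM. […] Ki derived by dividing IC50 by 1.72.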

Mus musculus [6] = assay: Antiallodynic activity in CCI surgery neuropathic pain Hsd:ICR mouse model assessed as reversal of mechano-allodynia by measuring paw withdrawal threshold at 10 micromol/kg,ip and measured upto 5 days by von frey test; assay type: functional, organism-based; conditions: dose 10.0 µmol/kg, time <= 5.0 day
In short: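 CCI neuropathic pain in adult male Hsd:ICR (CD-1) mice (20–30 g). Single i.p. injection on day 7 after sciatic nerve constriction, at peak pain. Vehicle 10% (Kolliphor HS 15:DMSO 5:95) in saline, 0.2 mL. Paw withdrawal threshold by von Frey filaments on ipsilateral and contralateral hindpaws. Mean ± SD; two-way ANOVA with Dunnett's test versus day 0 and day 7.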

Mus musculus [7] = assay: Antiallodynic activity in CCI surgery neuropathic pain Hsd:ICR mouse model assessed as reversal of mechano-allodynia by measuring paw withdrawal threshold at 10 micromol/kg,po and measured upto 6 hrs by von frey test; assay type: functional, organism-based; conditions: dose 10.0 µmol/kg
In short: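 CCI neuropathic pain in adult male CD-1 mice. Single oral gavage dose of 10 μmol/kg on day 7 post-surgery. Vehicle 5% DMSO + 10% (Kolliphor HS 15:DMSO 5:95) in 0.5% methylcellulose, 0.2 mL. Von Frey paw withdrawal threshold on both hindpaws. Mean ± SD; two-way ANOVA with Dunnett's test.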

Mus musculus [8] = assay: Anti-asthmatic activity against OVA/Aspergillus-sensitized protease-mediated C57BL/6J mouse model allergic asthma assessed as reduction in airway eosinophilia in BAL fluid at 10 mg/kg,ip followed by 0.5 hrs OVA challenge and measured after 48 hrs; assay type: functional, organism-based; conditions: time 48.5 hrs
Mus musculus [9] = assay: Anti-asthmatic activity against OVA/Aspergillus-sensitized protease-mediated C57BL/6J mouse model allergic asthma assessed as reduction in macrophages in BAL fluid at 10 mg/kg,ip followed by 0.5 hrs OVA challenge and measured after 48 hrs; assay type: functional, organism-based; conditions: time 48.5 hrs
Mus musculus [10] = assay: Anti-asthmatic activity against OVA/Aspergillus-sensitized protease-mediated C57BL/6J mouse model allergic asthma assessed as reduction in lymphocytes in BAL fluid at 10 mg/kg,ip followed by 0.5 hrs OVA challenge and measured after 48 hrs; assay type: functional, organism-based; conditions: time 48.5 hrs
Mus musculus [11] = assay: Anti-asthmatic activity against OVA/Aspergillus-sensitized protease-mediated C57BL/6J mouse model allergic asthma assessed as reduction in neutrophils in BAL fluid at 10 mg/kg,ip followed by 0.5 hrs OVA challenge and measured after 48 hrs; assay type: functional, organism-based; conditions: time 48.5 hrs

| Structure (SMILES) | logD at 20 h [1] | IC50 (P2Y purinoceptor 14 [2]) | Ki (P2Y purinoceptor 14 [3]) | further results |
| --- | --- | --- | --- | --- |
| O=C(O)c1cc(-c2ccc(/C3=C/CCNCCC3)cc2)c2ccc(-c3ccc(C(F)(F)F)cc3)cc2c1 | 2.9 | 58.4 nM | 34 nM | – |
| COC1(c2ccc(-c3cc(C(=O)O)cc4cc(-c5ccc(C(F)(F)F)cc5)ccc34)cc2)CC2(CNC2)C1 | 1.8 | 46.5 nM | 27 nM | – |
| O=C(O)c1cc(-c2ccc(C3(O)CCCNCCC3)cc2)c2ccc(-c3ccc(C(F)(F)F)cc3)cc2c1 | – | – | 1030 nM | – |
| O=C(O)c1cc(-c2ccc(C3=C[C@H]4CNC[C@@H]4C3)cc2)c2ccc(-c3ccc(C(F)(F)F)cc3)cc2c1 (racemic) | 2.2 | – | 9.65 nM | Ratio IC50 [4]: 0.336; IC50 (P2Y purinoceptor 14 [5]): 5.57 nM |
| CCOC(=O)N1C[C@H]2C[C@@H]1C[C@@H]2c1ccc(-c2cc(C(=O)OCC(=O)N(C)C)cc3cc(-c4ccc(C(F)(F)F)cc4)ccc23)cc1 | – | – | – | Activity (Mus musculus [6]): Active; Activity (Mus musculus [7]): Active |
| CCOC(=O)N1C[C@H]2C[C@@H](C1)[C@@]2(O)c1ccc(-c2cc(C(=O)O)cc3cc(-c4ccc(C(F)(F)F)cc4)ccc23)cc1 | – | 81.6 nM | 47.4 nM | – |
| CCOC(=O)N1C[C@H]2C[C@@H](C1)[C@@]2(O)c1ccc(-c2cc(C(=O)OCC(=O)N(C)C)cc3cc(-c4ccc(C(F)(F)F)cc4)ccc23)cc1 | – | – | – | Activity (Mus musculus [8]): inactive; Activity (Mus musculus [9]): inactive; Activity (Mus musculus [10]): inactive; Activity (Mus musculus [6]): Active; Activity (Mus musculus [7]): Active; Activity (Mus musculus [11]): inactive |
| O=C(O)c1cc(-c2ccc(C3(O)CC4(CNC4)C3)cc2)c2ccc(-c3ccc(C(F)(F)F)cc3)cc2c1 | 0.81 | – | 12.1 nM | – |
| NCCCCCCn1cc(CCCCN2CCC(c3ccc(-c4cc(C(=O)O)cc5cc(-c6ccc(C(F)(F)F)cc6)ccc45)cc3)CC2)nn1 | – | 116 nM | 67.4 nM | – |
